Assay outcomes from PubChem BioAssay.
The full list was thinned out, with hits kept by preference.
INS-1E_ATP_HTS: protection of INS-1E cells from cytokine death, primary screen, ATP luminescence, single point | protection from cytokine-induced ATP loss, % at 10 µM | INS-1E cytokine-induced death, 48 h; normalised: neutral wells 0, positive control 100 | actives 0.1% (n = 20,000) | AID 488910, 2010;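 active = mean replicate protection from cytokine-induced ATP loss at least 50% and at least 75% of replicates each reaching 50%; inconclusive = meets only one of the two criteria, mean or replicate share; inactive = fails both the mean and replicate share criteria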
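Assay system – rat INS-1E insulinoma cell line · Quantity – 8000 cells per well · Buffer or medium – RPMI without phenol red, 5% FBS · Schedule – 48 h co-treatment, 10 min post-lysis read · Technique – luminescent ATP assay (CellTiter-Glo)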
A1_apoptosis_2: A1 inhibitors via caspase activation, primary screen, cell-based, luminescence, HTS, two replicates; 24,000 tested, under 10 active; caspase activation, % (concentration not given with the values); MEF A1-2A-BIM cells, caspase-Glo luminescence, 3 h; percent of clofoctol response, DMSO zero; in the data active = caspase activation above about 5.9%; inconclusive = no clear call, values can overlap the other calls; inactive = below about 2.2%
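Material: mouse embryonic fibroblasts co-expressing A1 and BIM (A1-2A-BIM), primed for A1 dependence / Quantity: 2500 cells/well / Buffer or medium: RPMI-1640 growth medium with 10% FBS / Doses: 50 nL compound per well, pinned / Schedule: 3 h compound exposure at 37 °C / Signal: Caspase-Glo luminescence (DEVD substrate) / Measure: Caspase-3/7 activation, seen as rise in luminescence signal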
T_cruzi_HTS: inhibitors of intracellular Trypanosoma cruzi, primary screen, cell-based, plate reader, single point, set 2; AID 651903, 2012; actives 4.9% (n = 22,000); activity score (inhibition), % at 5.01 µM; intracellular Trypanosoma cruzi in host cells; in the data active = activity score above about 55%; inconclusive = no clear call, values can overlap the other calls;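 note: parasites and compound incubated about four days before reading; 0% = median of neutral control wells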
The depositor's hits bear a star; ? = inconclusive; nt = not tested or not shown.

SMILES INS-1E_ATP_HTS A1_apoptosis_2 T_cruzi_HTS
C[C@@H]1CCCCO[C@@H](CN(C)Cc2ccc(C(=O)Nc3ccccc3N)cc2)[C@@H](C)CN([C@H](C)CO)C(=O)c2cc(NS(=O)(=O)c3ccccc3)ccc2O1 1.6 -0.4 46.4
C[C@H]1CCCCO[C@H](CN(C)C(=O)Nc2ccc(C(F)(F)F)cc2)[C@@H](C)CN([C@@H](C)CO)C(=O)c2cc(NC(=O)NC3CCCCC3)ccc2O1 nt 1.8 nt
COc1ccc(S(=O)(=O)N(C)C[C@H]2Oc3ccc(NC(=O)Nc4ccc(C(F)(F)F)cc4)cc3CC(=O)N([C@@H](C)CO)C[C@H]2C)cc1 -12.2 0.0 64.5*
C[C@@H]1CN([C@H](C)CO)C(=O)c2cccc(NC(=O)c3ccc(-c4nccs4)cc3)c2O[C@H]1CN(C)S(=O)(=O)c1ccccc1 -3.1 -0.5 10.5
COc1ccc(NC(=O)N(C)C[C@@H]2Oc3c(NC(=O)c4ccc(-c5nccs5)cc4)cccc3C(=O)N([C@H](C)CO)C[C@H]2C)cc1 0.8 nt -15.3
COc1ccc(S(=O)(=O)Nc2ccc3c(c2)C(=O)N([C@H](C)CO)C[C@@H](C)[C@H](CN(C)Cc2ccc(C(F)(F)F)cc2)OCCCC[C@@H](C)O3)cc1 nt -0.2 nt
C[C@@H]1CN([C@@H](C)CO)C(=O)CCCn2nncc2CO[C@@H]1CN(C)Cc1ccccc1C(=O)O nt -0.1 -12.5
C[C@H]1CN([C@@H](C)CO)C(=O)Cc2cc(NS(=O)(=O)c3ccc(F)cc3)ccc2O[C@H]1CN(C)Cc1ccc(C(=O)Nc2ccccc2N)cc1 33.4 nt 70.7*
COc1ccc(S(=O)(=O)Nc2ccc3c(c2)C(=O)N([C@H](C)CO)C[C@@H](C)[C@@H](CN(C)C(=O)Nc2ccc4c(c2)OCO4)O3)cc1 -4.1 nt -6.5
C[C@H]1CN([C@@H](C)CO)C(=O)c2cccc(NS(=O)(=O)c3ccccc3)c2O[C@@H]1CN(C)Cc1ccc(Oc2ccccc2)cc1 -4.4 -0.9 12.9
C[C@@H]1CN([C@H](C)CO)C(=O)c2cc(NC(=O)Nc3ccc4c(c3)OCO4)ccc2O[C@@H]1CN(C)Cc1ccc(-c2ccccc2)cc1 -24.6 0.1 87.5*
C[C@H]1CN([C@@H](C)CO)C(=O)Cc2cc(NC(=O)Cc3cn(C)c4ccccc34)ccc2O[C@H]1CN(C)CC1CC1 12.3 -0.1 -16.9
C[C@H]1CN([C@@H](C)CO)C(=O)Cc2cc(NC(=O)Nc3ccc(F)cc3)ccc2O[C@@H]1CN(C)Cc1ccc(Oc2ccccc2)cc1 -24.9 nt 70.3*
C[C@@H]1CN([C@@H](C)CO)C(=O)c2cccc(NC(=O)c3ccc(-c4nccs4)cc3)c2O[C@@H]1CN(C)Cc1ccc(Cl)c(Cl)c1 -46.8 0.3 35.5
COC(=O)CCCCCCC(=O)N/N=C/c1cc(Cl)cc(Cl)c1O 16.8 nt 19.8
CC(C)NC(=O)Nc1ccc2c(c1)CC(=O)N([C@@H](C)CO)C[C@@H](C)[C@@H](CN(C)S(=O)(=O)c1ccc(F)cc1)O2 6.9 0.7 -8.1
COc1ccc(S(=O)(=O)N(C)C[C@H]2Oc3ccc(NC(=O)Nc4ccc(C(F)(F)F)cc4)cc3CC(=O)N([C@H](C)CO)C[C@@H]2C)cc1 nt 1.8 nt
Cc1noc(C)c1S(=O)(=O)N(C)C[C@H]1Oc2ccc(NC(=O)Nc3ccc(C(F)(F)F)cc3)cc2CC(=O)N([C@H](C)CO)C[C@@H]1C nt 1.2 nt
O=C(CCCCCCC(=O)N/N=C\c1ccc(O)c2ccccc12)NO 150.9* -0.2 14.4
C[C@H]1CN([C@@H](C)CO)C(=O)c2cccc(NS(=O)(=O)c3ccc(Cl)cc3)c2O[C@H]1CN(C)Cc1ccc(C(=O)Nc2ccccc2N)cc1 7.7 -0.3 60.3*
C[C@H]1CN([C@@H](C)CO)C(=O)Cc2cc(NC(=O)Nc3ccc(C(F)(F)F)cc3)ccc2O[C@H]1CN(C)S(=O)(=O)c1ccc(Cl)cc1 -23.2 1.5 52.0
Cc1ccc(S(=O)(=O)Nc2cccc3c2O[C@H](CN(C)Cc2ccc(C(=O)Nc4ccccc4N)cc2)[C@@H](C)CN([C@@H](C)CO)C3=O)cc1 0.2 2.1 44.0
C[C@H]1CN([C@@H](C)CO)C(=O)Cc2cc(NC(=O)NC3CCCCC3)ccc2O[C@H]1CN(C)Cc1ccc(-c2ccccc2)cc1 -34.8 nt 67.3*
C[C@@H]1CCCCO[C@H](CN(C)S(=O)(=O)c2ccc(F)cc2)[C@H](C)CN([C@H](C)CO)C(=O)c2cc(NS(=O)(=O)c3ccc(F)cc3)ccc2O1 nt 0.3 nt
Cc1noc(C)c1S(=O)(=O)Nc1ccc2c(c1)CC(=O)N([C@H](C)CO)C[C@@H](C)[C@H](CN(C)Cc1ccc(-c3ccccc3)cc1)O2 -30.6 -1.5 57.9*
SMILES INS-1E_ATP_HTS A1_apoptosis_2 T_cruzi_HTS
Cc1ccc(S(=O)(=O)Nc2ccc3c(c2)C(=O)N([C@H](C)CO)C[C@@H](C)[C@@H](CN(C)Cc2ccc4c(c2)OCO4)O3)cc1 -4.0 -0.6 7.6
C[C@@H]1CN([C@@H](C)CO)C(=O)Cc2cc(NC(=O)Nc3ccc(F)cc3)ccc2O[C@@H]1CN(C)Cc1ccc(C(=O)Nc2ccccc2N)cc1 -6.3 nt 63.4*
COc1ccc(CN(C)C[C@@H]2OCCCC[C@H](C)Oc3ccc(NS(=O)(=O)c4ccc(C)cc4)cc3C(=O)N([C@H](C)CO)C[C@H]2C)cc1 nt 0.6 nt
C[C@@H]1CCCCO[C@H](CN(C)CC2CCCCC2)[C@H](C)CN([C@H](C)CO)C(=O)c2cc(NC(=O)Nc3ccc(C(F)(F)F)cc3)ccc2O1 nt 2.1 nt
C[C@@H]1CN([C@@H](C)CO)C(=O)c2cccc(NC(=O)c3nc4ccccc4s3)c2O[C@H]1CN(C)Cc1ccc(C(F)(F)F)cc1 -55.4 2.3 64.1*
C[C@H]1CN([C@@H](C)CO)C(=O)Cc2cc(NS(=O)(=O)c3cccs3)ccc2O[C@H]1CN(C)S(C)(=O)=O 2.7 -1.3 nt
C[C@H](CO)N1C[C@H](C)[C@H](CN(C)Cc2ccc(-c3ccccc3)cc2)Oc2ccc(NC(=O)Nc3ccc(C(F)(F)F)cc3)cc2C1=O nt -0.2 40.9
C[C@@H]1CN([C@@H](C)CO)C(=O)c2cc(NC(=O)Cc3cn(C)c4ccccc34)ccc2O[C@@H]1CN(C)CC1CC1 nt -0.4 nt
C[C@@H]1CCCCO[C@H](CN(C)CC2CCCCC2)[C@@H](C)CN([C@H](C)CO)C(=O)c2cc(NC(=O)Nc3ccc4c(c3)OCO4)ccc2O1 -13.8 nt 79.3*
C[C@H]1CN([C@@H](C)CO)C(=O)Cc2cc(NS(=O)(=O)c3ccc(Cl)cc3)ccc2O[C@@H]1CN(C)Cc1ccc(C(=O)Nc2ccccc2N)cc1 nt 0.6 nt
COc1cccc(S(=O)(=O)N(C)C[C@@H]2Oc3ncc(-c4cc5ccccc5o4)cc3C(=O)N([C@H](C)CO)C[C@@H]2C)c1 nt nt 53.2
Cc1cc(C(=O)Nc2cccc3c2O[C@H](CN(C)C(=O)Nc2ccccc2)[C@@H](C)CN([C@@H](C)CO)C3=O)n(C)n1 4.1 0.4 -41.0
C[C@@H]1CN([C@H](C)CO)C(=O)Cc2cc(NC(=O)Nc3ccc(C(F)(F)F)cc3)ccc2O[C@@H]1CN(C)CC1CCCCC1 -72.9 nt 61.5*
C[C@H]1CN([C@@H](C)CO)C(=O)Cc2cc(NC(=O)Nc3cccc4ccccc34)ccc2O[C@@H]1CN(C)Cc1ccc(C(=O)Nc2ccccc2N)cc1 -14.2 -1.7 37.9
C[C@@H]1CN([C@@H](C)CO)C(=O)c2cccc(NC(=O)Nc3ccc4c(c3)OCO4)c2O[C@H]1CN(C)Cc1ccc(Oc2ccccc2)cc1 -48.5 -0.9 70.1*
